Laboratory results: ChEMBL document CHEMBL1149285, “Identification of novel parasitic cysteine protease inhibitors using virtual screening. 1. The ChemBridge database” (J Med Chem, 2004)
Calls of active or inactive are those of the source. No cut-off for these calls is given here.

Tests used:
Falcipain 2 = target: T1, Falcipain 2 (Plasmodium falciparum, UniProt Q9N6S8); assay: Inhibition of Plasmodium falciparum recombinant falcipain-2
T1 sequence (Q9N6S8 whole entry): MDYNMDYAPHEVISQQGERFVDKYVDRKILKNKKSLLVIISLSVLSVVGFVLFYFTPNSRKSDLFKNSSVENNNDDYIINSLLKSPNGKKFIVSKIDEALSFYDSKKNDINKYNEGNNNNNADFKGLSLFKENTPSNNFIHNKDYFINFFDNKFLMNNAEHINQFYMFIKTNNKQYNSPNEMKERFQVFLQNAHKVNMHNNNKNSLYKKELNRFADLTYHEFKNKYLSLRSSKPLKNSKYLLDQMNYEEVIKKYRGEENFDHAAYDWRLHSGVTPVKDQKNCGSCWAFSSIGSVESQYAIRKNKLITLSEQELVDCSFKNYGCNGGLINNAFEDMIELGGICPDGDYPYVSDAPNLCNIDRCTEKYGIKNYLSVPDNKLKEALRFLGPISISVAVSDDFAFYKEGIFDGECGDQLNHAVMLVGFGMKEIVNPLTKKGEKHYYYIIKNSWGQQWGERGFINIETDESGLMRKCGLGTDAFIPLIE
Outline: (§1)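 Equal amounts of recombinant enzyme preincubated 30 min at room temperature with serial inhibitor dilutions from DMSO stocks (DMSO at most 1% in assay) in 100 mM sodium acetate pH 5.5, 10 mM dithiothreitol. Z-Leu-Arg-AMC then added to 25 μM final; fluorescence followed 15 min at room temperature. IC50 taken from percent activity versus concentration plots.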

Plasmodium falciparum [1] = assay: Antiplasmodial activity against chloroquine-resistant Plasmodium falciparum W2 as LDH activity after 48 hrs; format: functional, organism-based; conditions: W2, 48 h
Outline: (§2)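 Asynchronous P. falciparum cultures (2% hematocrit, 2% parasitemia) were exposed to compound dilutions prepared in DMSO. They were incubated 48 h at 37 °C in a humidified chamber under 90% N2, 5% CO2, 5% O2. Growth was read as parasite lactate dehydrogenase activity using Malstat reagent. Medium-only and erythrocyte-only wells were included, with chloroquine and artemisinin as positive and DMSO as negative controls.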

[2] = target: T2, Cysteine protease falcipain-3 (Plasmodium falciparum, UniProt Q9NBA7); assay: Inhibition of Plasmodium falciparum recombinant falcipain-3; outline: as §1
T2 sequence (Q9NBA7 whole entry): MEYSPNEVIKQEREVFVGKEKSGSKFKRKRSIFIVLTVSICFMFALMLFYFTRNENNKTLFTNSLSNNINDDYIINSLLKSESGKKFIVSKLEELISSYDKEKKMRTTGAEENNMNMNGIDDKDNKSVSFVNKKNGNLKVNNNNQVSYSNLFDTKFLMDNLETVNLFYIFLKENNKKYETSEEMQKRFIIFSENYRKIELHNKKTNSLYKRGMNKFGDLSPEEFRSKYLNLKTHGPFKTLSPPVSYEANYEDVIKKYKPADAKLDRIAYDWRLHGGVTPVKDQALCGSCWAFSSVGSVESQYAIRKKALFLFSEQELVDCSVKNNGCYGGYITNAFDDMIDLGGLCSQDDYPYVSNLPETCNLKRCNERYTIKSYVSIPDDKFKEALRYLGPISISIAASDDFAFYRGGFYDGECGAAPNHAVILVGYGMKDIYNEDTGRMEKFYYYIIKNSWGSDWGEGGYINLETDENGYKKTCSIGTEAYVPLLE

Vero [3] = assay: Cytotoxicity against Vero cells by Neutral red assay; format: cell-based; conditions: chlorocebus sabaeus
Outline: (§3)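 VERO monkey kidney […] exposed to compounds alongside the antiparasitic assays, viability by Neutral Red uptake; highest concentration tested 23.8 μg/mL; IC50 computed from growth inhibition curve.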

Leishmania donovani = assay: Antileishmanial activity against Leishmania donovani promastigotes after 72 hrs by Alamar blue assay; format: functional, organism-based
Outline: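 L. donovani promastigote culture at 2 × 10⁶ cells/mL given diluted compounds, incubated 72 h at 26 °C; growth read by Alamar blue. Pentamidine and amphotericin B as reference agents; IC50 computed from growth inhibition curve.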

Plasmodium falciparum [4] = assay: Antiplasmodial activity against chloroquine-sensitive Plasmodium falciparum D6 after 48 hrs as LDH reporter activity; format: functional, organism-based; conditions: D6, 48 h; outline: as §2
Cysteine protease = target: T3, Cysteine protease (Leishmania donovani, UniProt Q95WR6); assay: Inhibition of Leishmania donovani cysteine protease
T3 sequence (Q95WR6 whole entry): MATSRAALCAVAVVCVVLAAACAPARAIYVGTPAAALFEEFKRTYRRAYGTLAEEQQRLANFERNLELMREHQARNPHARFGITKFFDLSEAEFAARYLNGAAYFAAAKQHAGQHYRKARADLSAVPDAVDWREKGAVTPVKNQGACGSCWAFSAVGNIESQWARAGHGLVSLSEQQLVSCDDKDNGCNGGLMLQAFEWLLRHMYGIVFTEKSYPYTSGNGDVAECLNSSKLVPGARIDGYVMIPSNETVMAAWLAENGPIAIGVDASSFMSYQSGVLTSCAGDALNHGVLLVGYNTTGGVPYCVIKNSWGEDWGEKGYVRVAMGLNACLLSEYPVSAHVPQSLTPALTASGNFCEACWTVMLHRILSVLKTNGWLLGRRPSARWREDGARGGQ

Vero [5] = assay: Cytotoxicity against Vero cells at 23.8 ug/mL by Neutral red assay; format: cell-based; conditions: chlorocebus sabaeus; outline: as §3

SMILES	IC50 (Falcipain 2) [µM]	EC50 (Plasmodium falciparum [1]) [µM]	IC50 [2] [µM]	IC50 (Vero [3]) [µM]	IC50 (Leishmania donovani) [µM]	EC50 (Plasmodium falciparum [4]) [µM]	IC50 (Cysteine protease) [µM]	Activity (Leishmania donovani)	Activity (Vero [5])
Oc1cccc(/C=N\c2cccc3c(/N=C/c4cccc(O)c4O)cccc23)c1O	4.6	6.6	5.8	28.9	8.8	6.9	113		
O=C(O)c1ccccc1N/N=C/c1ccc(/C=N/Nc2ccccc2C(=O)O)cc1	1	41	4.9			34.8	72	inactive	Non-toxic
